Laboratory results as given in ChEMBL document CHEMBL1141667, “Synthesis and antimicrobial activities of 7-O-modified genistein derivatives” (2008).
≈ marks a conversion by molar mass, not a printed value.

These compounds were tested on Staphylococcus aureus (assay: Antibacterial activity against Staphylococcus aureus after 24 hrs by MTT assay).
Assay type: functional
Procedure, shortened: (§1)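 Broth microdilution MIC in MH medium. Compounds from a 50 mg/mL DMSO stock were serially diluted in medium. Inoculum was about 10⁵ cfu/mL, each concentration in triplicate, incubated at 37 °C for 24 h. MIC was read visually, then confirmed by adding PBS with 2 mg/mL MTT and incubating 4–5 h at room temperature. A compound-free medium control checked for any MTT effect on growth.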

Structure (SMILES) | MIC
O=c1c(-c2ccc(O)cc2)coc2cc(OCCCCn3cnc4ccccc43)cc(O)c12 | 21.3 µg/mL (≈ 48.1 µM)
O=c1c(-c2ccc(O)cc2)coc2cc(OCCCn3cnc4ccccc43)cc(O)c12 | > 50 µg/mL
O=c1c(-c2ccc(O)cc2)coc2cc(OCCCCNCc3ccco3)cc(O)c12 | 35.3 µg/mL (≈ 83.8 µM)
O=c1c(-c2ccc(O)cc2)coc2cc(OCCn3ccnc3)cc(O)c12 | > 50 µg/mL
O=c1c(-c2ccc(O)cc2)coc2cc(OCCCCN3CCCC3)cc(O)c12 | 23.7 µg/mL (≈ 59.9 µM)

Next, values leading:

MIC | Structure (SMILES)
> 50 µg/mL | O=c1c(-c2ccc(O)cc2)coc2cc(OCCCn3ccnc3)cc(O)c12
> 50 µg/mL | O=c1c(-c2ccc(O)cc2)coc2cc(OCCCBr)cc(O)c12
> 50 µg/mL | O=c1c(-c2ccc(O)cc2)coc2cc(OCCBr)cc(O)c12
15.3 µg/mL (≈ 37.2 µM) | CCCN(CCC)CCCOc1cc(O)c2c(=O)c(-c3ccc(O)cc3)coc2c1

What follows are compounds tested on Pseudomonas fluorescens (assay: Antibacterial activity against Pseudomonas fluorescens after 24 hrs by MTT assay).
Assay type: functional
Procedure, shortened: as §1

Structure (SMILES) | MIC
O=c1c(-c2ccc(O)cc2)coc2cc(OCCCCn3cnc4ccccc43)cc(O)c12 | > 50 µg/mL
O=c1c(-c2ccc(O)cc2)coc2cc(OCCCn3cnc4ccccc43)cc(O)c12 | > 50 µg/mL
O=c1c(-c2ccc(O)cc2)coc2cc(OCCCCNCc3ccco3)cc(O)c12 | 12 µg/mL (≈ 28.5 µM)
O=c1c(-c2ccc(O)cc2)coc2cc(OCCn3ccnc3)cc(O)c12 | > 50 µg/mL
O=c1c(-c2ccc(O)cc2)coc2cc(OCCCCN3CCCC3)cc(O)c12 | 23.1 µg/mL (≈ 58.4 µM)

The next lines start with the values.

MIC | Structure (SMILES)
> 50 µg/mL | O=c1c(-c2ccc(O)cc2)coc2cc(OCCCn3ccnc3)cc(O)c12
> 50 µg/mL | O=c1c(-c2ccc(O)cc2)coc2cc(OCCCBr)cc(O)c12
> 50 µg/mL | O=c1c(-c2ccc(O)cc2)coc2cc(OCCBr)cc(O)c12
45 µg/mL (≈ 109 µM) | CCCN(CCC)CCCOc1cc(O)c2c(=O)c(-c3ccc(O)cc3)coc2c1

The compounds below were run on Bacillus subtilis (assay: Antibacterial activity against Bacillus subtilis after 24 hrs by MTT assay).
Assay type: functional
Procedure, shortened: as §1

Structure (SMILES) | MIC
O=c1c(-c2ccc(O)cc2)coc2cc(OCCCCn3cnc4ccccc43)cc(O)c12 | > 50 µg/mL
O=c1c(-c2ccc(O)cc2)coc2cc(OCCCn3cnc4ccccc43)cc(O)c12 | > 50 µg/mL
O=c1c(-c2ccc(O)cc2)coc2cc(OCCCCNCc3ccco3)cc(O)c12 | > 50 µg/mL
O=c1c(-c2ccc(O)cc2)coc2cc(OCCn3ccnc3)cc(O)c12 | > 50 µg/mL
O=c1c(-c2ccc(O)cc2)coc2cc(OCCCCN3CCCC3)cc(O)c12 | 38.5 µg/mL (≈ 97.4 µM)

Continued, values first:

MIC | Structure (SMILES)
> 50 µg/mL | O=c1c(-c2ccc(O)cc2)coc2cc(OCCCn3ccnc3)cc(O)c12
> 50 µg/mL | O=c1c(-c2ccc(O)cc2)coc2cc(OCCCBr)cc(O)c12
> 50 µg/mL | O=c1c(-c2ccc(O)cc2)coc2cc(OCCBr)cc(O)c12
32 µg/mL (≈ 77.8 µM) | CCCN(CCC)CCCOc1cc(O)c2c(=O)c(-c3ccc(O)cc3)coc2c1

These compounds were tested on Aspergillus niger (assay: Antifungal activity against Aspergillus niger after 48 hrs by MTT assay).
Assay type: functional
Procedure, shortened: (§2)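 Antifungal MIC by microdilution in RPMI-1640 medium. Compounds came from a 50 mg/mL DMSO stock and were serially diluted. Inoculum was about 10⁵ cfu/mL, with triplicate wells per concentration, incubated at 37 °C for 48 h. MIC was judged visually, followed by PBS containing 2 mg/mL MTT for 4–5 h at room temperature for the colorimetric read. A compound-free control tested MTT interference.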

Structure (SMILES) | MIC
O=c1c(-c2ccc(O)cc2)coc2cc(OCCCCn3cnc4ccccc43)cc(O)c12 | > 50 µg/mL
O=c1c(-c2ccc(O)cc2)coc2cc(OCCCn3cnc4ccccc43)cc(O)c12 | > 50 µg/mL
O=c1c(-c2ccc(O)cc2)coc2cc(OCCCCNCc3ccco3)cc(O)c12 | > 50 µg/mL
O=c1c(-c2ccc(O)cc2)coc2cc(OCCn3ccnc3)cc(O)c12 | > 50 µg/mL
O=c1c(-c2ccc(O)cc2)coc2cc(OCCCCN3CCCC3)cc(O)c12 | > 50 µg/mL

The next lines start with the values.

MIC | Structure (SMILES)
> 50 µg/mL | O=c1c(-c2ccc(O)cc2)coc2cc(OCCCn3ccnc3)cc(O)c12
> 50 µg/mL | O=c1c(-c2ccc(O)cc2)coc2cc(OCCCBr)cc(O)c12
> 50 µg/mL | O=c1c(-c2ccc(O)cc2)coc2cc(OCCBr)cc(O)c12
> 50 µg/mL | CCCN(CCC)CCCOc1cc(O)c2c(=O)c(-c3ccc(O)cc3)coc2c1

The compounds below were run on Trichophyton rubrum (assay: Antifungal activity against Trichophyton rubrum after 48 hrs by MTT assay).
Assay type: functional
Procedure, shortened: as §2

Structure (SMILES) | MIC
O=c1c(-c2ccc(O)cc2)coc2cc(OCCCCn3cnc4ccccc43)cc(O)c12 | > 50 µg/mL
O=c1c(-c2ccc(O)cc2)coc2cc(OCCCn3cnc4ccccc43)cc(O)c12 | > 50 µg/mL
O=c1c(-c2ccc(O)cc2)coc2cc(OCCCCNCc3ccco3)cc(O)c12 | > 50 µg/mL
O=c1c(-c2ccc(O)cc2)coc2cc(OCCn3ccnc3)cc(O)c12 | > 50 µg/mL
O=c1c(-c2ccc(O)cc2)coc2cc(OCCCCN3CCCC3)cc(O)c12 | 48.5 µg/mL (≈ 123 µM)

Now from value to compound:

MIC | Structure (SMILES)
> 50 µg/mL | O=c1c(-c2ccc(O)cc2)coc2cc(OCCCn3ccnc3)cc(O)c12
> 50 µg/mL | O=c1c(-c2ccc(O)cc2)coc2cc(OCCCBr)cc(O)c12
> 50 µg/mL | O=c1c(-c2ccc(O)cc2)coc2cc(OCCBr)cc(O)c12
> 50 µg/mL | CCCN(CCC)CCCOc1cc(O)c2c(=O)c(-c3ccc(O)cc3)coc2c1

Each compound was assayed on Escherichia coli (assay: Antibacterial activity against Escherichia coli after 24 hrs by MTT assay).
Assay type: functional
Procedure, shortened: as §1

Structure (SMILES) | MIC
O=c1c(-c2ccc(O)cc2)coc2cc(OCCCCn3cnc4ccccc43)cc(O)c12 | > 50 µg/mL
O=c1c(-c2ccc(O)cc2)coc2cc(OCCCn3cnc4ccccc43)cc(O)c12 | > 50 µg/mL
O=c1c(-c2ccc(O)cc2)coc2cc(OCCCCNCc3ccco3)cc(O)c12 | > 50 µg/mL
O=c1c(-c2ccc(O)cc2)coc2cc(OCCn3ccnc3)cc(O)c12 | > 50 µg/mL
O=c1c(-c2ccc(O)cc2)coc2cc(OCCCCN3CCCC3)cc(O)c12 | > 50 µg/mL

Now from value to compound:

MIC | Structure (SMILES)
> 50 µg/mL | O=c1c(-c2ccc(O)cc2)coc2cc(OCCCn3ccnc3)cc(O)c12
> 50 µg/mL | O=c1c(-c2ccc(O)cc2)coc2cc(OCCCBr)cc(O)c12
> 50 µg/mL | O=c1c(-c2ccc(O)cc2)coc2cc(OCCBr)cc(O)c12
> 50 µg/mL | CCCN(CCC)CCCOc1cc(O)c2c(=O)c(-c3ccc(O)cc3)coc2c1

The compounds below were run on Candida albicans (assay: Antifungal activity against Candida albicans after 48 hrs by MTT assay).
Assay type: functional
Procedure, shortened: as §2

Structure (SMILES) | MIC
O=c1c(-c2ccc(O)cc2)coc2cc(OCCCCn3cnc4ccccc43)cc(O)c12 | > 50 µg/mL
O=c1c(-c2ccc(O)cc2)coc2cc(OCCCn3cnc4ccccc43)cc(O)c12 | > 50 µg/mL
O=c1c(-c2ccc(O)cc2)coc2cc(OCCCCNCc3ccco3)cc(O)c12 | > 50 µg/mL
O=c1c(-c2ccc(O)cc2)coc2cc(OCCn3ccnc3)cc(O)c12 | > 50 µg/mL
O=c1c(-c2ccc(O)cc2)coc2cc(OCCCCN3CCCC3)cc(O)c12 | > 50 µg/mL

Second part, the compound after the results:

MIC | Structure (SMILES)
> 50 µg/mL | O=c1c(-c2ccc(O)cc2)coc2cc(OCCCn3ccnc3)cc(O)c12
> 50 µg/mL | O=c1c(-c2ccc(O)cc2)coc2cc(OCCCBr)cc(O)c12
> 50 µg/mL | O=c1c(-c2ccc(O)cc2)coc2cc(OCCBr)cc(O)c12
> 50 µg/mL | CCCN(CCC)CCCOc1cc(O)c2c(=O)c(-c3ccc(O)cc3)coc2c1
